From ChEMBL document CHEMBL2029252, “Pharmacophore-based small molecule CXCR4 ligands” (Bioorg Med Chem Lett, 2012)
The source made the active and inactive calls. The calls are words filed in the database; no cut-off is given here.

Experiments:
[1] = biological target: C-X-C chemokine receptor type 4 (Homo sapiens) (UniProt P61073); assay: Displacement of [125I]-CXCL12 from CXCR4 expressed in human Jurkat cells at 10 uM relative to T140; format: cell-based
Summary of the method: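 Competition for [125I]-CXCL12 binding to Jurkat cells, test compounds at 10 µM. Percent inhibition expressed relative to that given by the reference peptide T140, set at 100%.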

[2] = tested on: Human immunodeficiency virus 1; assay: Antiviral activity against X4-tropic HIV1 NL4.3 infected in human MT4 cells assessed as protection from virus-induced cytopathogenicity; format: functional, organism-based; conditions: Human immunodeficiency virus 1, NL4.3, MT4
Summary of the method: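 MT-4 cells infected with X4 HIV-1 strain NL4-3; readout is protection from virus-induced cytopathogenicity. EC50 = concentration giving 50% protection, mean of at least three independent experiments.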

[3] = Cytotoxicity against human MT4 cells assessed as reduction of cell viability; format: cell-based
[4] = tested on: Human immunodeficiency virus 1; assay: Antiviral activity against R5-tropic HIV1 NL(AD8) infected in human PM1 cells expressing CCR5 assessed as protection from virus-induced cytopathogenicity at < 100 uM; format: functional, organism-based
[5] = tested on: Human immunodeficiency virus 1; assay: Antiviral activity against R5-tropic HIV1 NL(AD8) infected in human PM1 cells expressing CCR5 assessed as protection from virus-induced cytopathogenicity; format: functional, organism-based; conditions: Human immunodeficiency virus 1, NL(AD8)

Chain of C-X-C chemokine receptor type 4 (Homo sapiens) (P61073 whole entry): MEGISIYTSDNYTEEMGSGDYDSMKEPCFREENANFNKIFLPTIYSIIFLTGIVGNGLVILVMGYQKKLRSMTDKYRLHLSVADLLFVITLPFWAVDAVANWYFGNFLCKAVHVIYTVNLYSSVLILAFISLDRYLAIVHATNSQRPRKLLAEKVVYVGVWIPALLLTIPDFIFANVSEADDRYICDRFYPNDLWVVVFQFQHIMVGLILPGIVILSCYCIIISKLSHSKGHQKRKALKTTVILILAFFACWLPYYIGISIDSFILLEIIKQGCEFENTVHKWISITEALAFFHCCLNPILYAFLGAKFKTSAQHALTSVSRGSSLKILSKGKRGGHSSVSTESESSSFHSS

SMILES	inhibition [1] [%]	EC50 [2] [µM]	CC50 [3] [µM]	Activity [4]	EC50 [5] [µM]
C[C@H](NC(=O)[C@H](CCCNC(=N)N)NC(=O)c1ccc(CN(CCc2cccnc2)C(=O)c2ccc(F)cc2)cc1)c1cccc2ccccc12	32	–	–	–	–
C[C@H](NC(=O)[C@H](CCCNC(=N)N)NC(=O)c1ccc(CN(CCc2ccccn2)Cc2ccc(F)cc2)cc1)c1cccc2ccccc12	25	> 20	24	–	–
C[C@H](NC(=O)[C@H](CCCNC(=N)N)NC(=O)c1ccc(CN(Cc2ccncc2)Cc2ccc(F)cc2)cc1)c1cccc2ccccc12	16	8	44	inactive	–
C[C@H](NC(=O)[C@H](CCCNC(=N)N)NC(=O)c1ccc(CN(CCc2ccncc2)C(=O)c2ccc(F)cc2)cc1)c1cccc2ccccc12	25	> 20	47	–	–
C[C@H](NC(=O)[C@H](CCCNC(=N)N)NC(=O)c1ccc(CN(CCc2ccc(F)cc2)CCc2cccnc2)cc1)c1cccc2ccccc12	35	–	–	–	–
C[C@@H](NC(=O)[C@H](CCCNC(=N)N)NC(=O)c1ccc(CN(CCc2ccncc2)CCc2ccc(F)cc2)cc1)c1cccc2ccccc12	0	–	–	–	–
C[C@@H](NC(=O)[C@H](CCCNC(=N)N)NC(=O)c1ccc(CN(CCc2ccncc2)Cc2ccc(F)cc2)cc1)c1cccc2ccccc12	16	–	–	–	–
C[C@H](NC(=O)[C@H](CCCNC(=N)N)NC(=O)c1ccc(CN(CCc2ccc(F)cc2)CCc2ccccn2)cc1)c1cccc2ccccc12	23	> 4	13	–	–
C[C@@H](NC(=O)[C@H](CCCNC(=N)N)NC(=O)c1ccc(CN(CCc2ccccn2)Cc2ccc(F)cc2)cc1)c1cccc2ccccc12	4	> 4	23	–	–
C[C@@H](NC(=O)[C@H](CCCNC(=N)N)NC(=O)c1ccc(CN(CCc2ccc(F)cc2)Cc2ccncc2)cc1)c1cccc2ccccc12	44	–	–	–	–
C[C@H](NC(=O)[C@H](CCCNC(=N)N)NC(=O)c1ccc(CN(CCc2ccc(F)cc2)Cc2ccccn2)cc1)c1cccc2ccccc12	16	> 4	9.9	–	–
C[C@H](NC(=O)[C@H](CCCNC(=N)N)NC(=O)c1ccc(CN(CCc2ccncc2)Cc2ccc(F)cc2)cc1)c1cccc2ccccc12	20	10	44	inactive	–
C[C@@H](NC(=O)[C@H](CCCNC(=N)N)NC(=O)c1ccc(CN(CCc2ccc(F)cc2)Cc2ccccn2)cc1)c1cccc2ccccc12	15	–	–	–	–
C[C@H](NC(=O)[C@H](CCCNC(=N)N)NC(=O)c1ccc(CN(CCc2ccncc2)CCc2ccc(F)cc2)cc1)c1cccc2ccccc12	51	–	–	–	–
C[C@@H](NC(=O)[C@H](CCCNC(=N)N)NC(=O)c1ccc(CNC(=O)c2ccc(C(F)(F)F)cc2)cc1)c1cccc2ccccc12	–	7.4	66	–	–
N=C(N)NCCC[C@@H]1NC(=O)[C@H](CCCNC(=N)N)NC(=O)[C@@H](Cc2ccc(O)cc2)NC(=O)CNC(=O)[C@H](Cc2ccc3ccccc3c2)NC1=O	100	–	> 10	–	–
C[C@@H](NC(=O)[C@H](CCCNC(=N)N)NC(=O)c1ccc(CN(Cc2ccncc2)Cc2ccc(F)cc2)cc1)c1cccc2ccccc12	12	> 20	39	–	–
C[C@@H](NC(=O)[C@H](CCCNC(=N)N)NC(=O)c1ccc(CN(Cc2ccncc2)C(=O)c2ccc(F)cc2)cc1)c1cccc2ccccc12	6	> 20	45	–	–
C[C@@H](NC(=O)[C@H](CCCNC(=N)N)NC(=O)c1ccc(CN(Cc2ccc(F)cc2)Cc2cccnc2)cc1)c1cccc2ccccc12	6	> 20	37	–	–
COC[C@@H](c1ccc(C(F)(F)F)cc1)N1CCN(C2(C)CCN(C(=O)c3c(C)ncnc3C)CC2)C[C@@H]1C [VICRIVIROC]	–	–	–	–	0.055
C[C@H](NC(=O)[C@H](CCCNC(=N)N)NC(=O)c1ccc(CNCc2ccccn2)cc1)c1cccc2ccccc12	100	0.33	80	–	–

SMILES	inhibition [1] [%]	EC50 [2] [µM]	CC50 [3] [µM]	Activity [4]	EC50 [5] [µM]
C[C@@H](NC(=O)[C@H](CCCNC(=N)N)NC(=O)c1ccc(CN(Cc2ccccn2)C(=O)c2ccc(F)cc2)cc1)c1cccc2ccccc12	3	> 20	38	–	–
C[C@@H](NC(=O)[C@H](CCCNC(=N)N)NC(=O)c1ccc(CN(Cc2ccc(F)cc2)Cc2ccccn2)cc1)c1cccc2ccccc12	0	> 20	35	–	–
C[C@H](NC(=O)[C@H](CCCNC(=N)N)NC(=O)c1ccc(CN(Cc2ccc(F)cc2)Cc2cccnc2)cc1)c1cccc2ccccc12	27	> 20	41	–	–
C[C@H](NC(=O)[C@H](CCCNC(=N)N)NC(=O)c1ccc(CN(CCc2ccc(F)cc2)Cc2cccnc2)cc1)c1cccc2ccccc12	36	–	–	–	–
C[C@H](NC(=O)[C@H](CCCNC(=N)N)NC(=O)c1ccc(CN(Cc2ccncc2)C(=O)c2ccc(F)cc2)cc1)c1cccc2ccccc12	13	> 20	51	–	–
C[C@@H](NC(=O)[C@H](CCCNC(=N)N)NC(=O)c1ccc(CN(CCc2ccc(F)cc2)CCc2cccnc2)cc1)c1cccc2ccccc12	69	> 11	11	inactive	–
C[C@H](NC(=O)[C@H](CCCNC(=N)N)NC(=O)c1ccc(CN(CCc2cccnc2)Cc2ccc(F)cc2)cc1)c1cccc2ccccc12	60	13	65	inactive	–
C[C@H](NC(=O)[C@H](CCCNC(=N)N)NC(=O)c1ccc(CN(Cc2ccccn2)C(=O)c2ccc(F)cc2)cc1)c1cccc2ccccc12	36	> 20	37	–	–
Cc1cn([C@H]2C[C@H](N=[N+]=[N-])[C@@H](CO)O2)c(=O)[nH]c1=O [ZIDOVUDINE]	–	0.058	100	–	–
C[C@H](NC(=O)[C@H](CCCNC(=N)N)NC(=O)c1ccc(CN(Cc2ccc(F)cc2)Cc2ccccn2)cc1)c1cccc2ccccc12	30	> 4	11	–	–
C[C@@H](NC(=O)[C@H](CCCNC(=N)N)NC(=O)c1ccc(CN(CCc2ccc(F)cc2)CCc2ccccn2)cc1)c1cccc2ccccc12	13	> 20	27	–	–
C[C@H](NC(=O)[C@H](CCCNC(=N)N)NC(=O)c1ccc(CN(CCc2ccc(F)cc2)Cc2ccncc2)cc1)c1cccc2ccccc12	26	–	–	–	–
C[C@@H](NC(=O)[C@H](CCCNC(=N)N)NC(=O)c1ccc(CN(CCc2cccnc2)C(=O)c2ccc(F)cc2)cc1)c1cccc2ccccc12	22	–	–	–	–
C[C@H](NC(=O)[C@H](CCCNC(=N)N)NC(=O)c1ccc(CN(Cc2cccnc2)C(=O)c2ccc(F)cc2)cc1)c1cccc2ccccc12	14	> 20	57	–	–
C[C@@H](NC(=O)[C@H](CCCNC(=N)N)NC(=O)c1ccc(CN(CCc2ccccn2)C(=O)c2ccc(F)cc2)cc1)c1cccc2ccccc12	6	> 20	41	–	–
C[C@@H](NC(=O)[C@H](CCCNC(=N)N)NC(=O)c1ccc(CN(CCc2ccncc2)C(=O)c2ccc(F)cc2)cc1)c1cccc2ccccc12	12	–	–	–	–
C[C@@H](NC(=O)[C@H](CCCNC(=N)N)NC(=O)c1ccc(CN(Cc2cccnc2)C(=O)c2ccc(F)cc2)cc1)c1cccc2ccccc12	11	> 20	45	–	–
C[C@H](NC(=O)[C@H](CCCNC(=N)N)NC(=O)c1ccc(CN(CCc2ccccn2)C(=O)c2ccc(F)cc2)cc1)c1cccc2ccccc12	0	> 20	43	–	–
C[C@@H](NC(=O)[C@H](CCCNC(=N)N)NC(=O)c1ccc(CN(CCc2cccnc2)Cc2ccc(F)cc2)cc1)c1cccc2ccccc12	24	–	–	–	–
C[C@@H](NC(=O)[C@H](CCCNC(=N)N)NC(=O)c1ccc(CN(CCc2ccc(F)cc2)Cc2cccnc2)cc1)c1cccc2ccccc12	79	11	47	inactive	–
